{"data": "Assay results pooled from the literature", "PBRM1 bromodomain": "Protein polybromo-1, bromodomain (PBRM1, Homo sapiens, UniProt Q86U86)", "BRD2 BD1": "Bromodomain-containing protein 2, BD1 (BRD2, Homo sapiens, UniProt P25440)", "CSNK1A1L": "Casein kinase I isoform alpha-like (CSNK1A1L, Homo sapiens, UniProt Q8N752)", "PBRM1 BD2": "Protein polybromo-1, BD2 (PBRM1, Homo sapiens, UniProt Q86U86)", "ALDH2": "Aldehyde dehydrogenase, mitochondrial (ALDH2, Homo sapiens, UniProt P05091)", "note": "Each line is one published result; the experiments were not run side by side."}
{"SMILES": "CCC(/C=C1\\CCCn2c1nc(=O)c1c(Cl)cccc12)CC", "target": "PBRM1 bromodomain", "assay": "thermal stability, DSF", "conditions": "100 µM", "measurement": "ΔTm", "value": "5.82 °C"}
{"SMILES": "Oc1ccc(-c2nc(-c3ccncc3)c(-c3ccc(F)cc3)[nH]2)cc1", "target": "BRD2 BD1", "assay": "thermal stability, DSF", "conditions": "10 µM", "measurement": "ΔTm", "value": "1.18 °C"}
{"SMILES": "CC(C)(C)C/C=C1\\CCn2c1nc(=O)c1c(Cl)cccc12", "target": "PBRM1 bromodomain", "assay": "thermal stability, DSF", "conditions": "100 µM", "measurement": "ΔTm", "value": "7.06 °C"}
{"SMILES": "CC(C)(O)[C@H]1CC[C@H](Nc2ccc3ncc(-c4cccc(C(F)(F)F)c4)n3n2)CC1", "target": "Serine/threonine-protein kinase N3 (PKN3, Homo sapiens, UniProt Q6P5Z2)", "assay": "enzyme activity, inhibitor", "conditions": "1 µM", "measurement": "remaining activity", "value": "40.2%"}
{"SMILES": "CC(C)(C)c1ccc(NC(c2ccccc2)c2ccc3ccccc3c2O)cc1 (centres unmarked)", "target": "CAAX prenyl protease 2 (Homo sapiens, UniProt Q9Y256)", "assay": "enzyme activity, inhibitor", "conditions": "10 µM", "measurement": "remaining activity", "value": "< 40%"}
{"SMILES": "Nc1ncnc2occ(-c3ccc(NC(=O)Nc4cc(C(F)(F)F)ccc4F)cc3)c12", "target": "CSNK1A1L", "assay": "cell-free assay", "conditions": "20 µM", "measurement": "remaining signal", "value": "39%"}
{"SMILES": "NS(=O)(=O)c1ccc(Nc2nc(-c3ccc(F)cc3)c3ccccc3n2)cc1", "target": "BRD2 BD1", "assay": "binding, competition with immobilised ligand", "conditions": "1 µM", "measurement": "remaining binding", "value": "4%"}
{"SMILES": "Cc1cnc(Nc2ccc(OCCN3CCCC3)cc2)nc1Nc1cccc(S(=O)(=O)NC(C)(C)C)c1", "target": "BRD2 BD1", "assay": "thermal stability, DSF", "conditions": "10 µM", "measurement": "ΔTm", "value": "2.4 °C"}
{"SMILES": "CC/C=C1\\CCn2c1nc(=O)c1c(Cl)cccc12", "target": "PBRM1 bromodomain", "assay": "thermal stability, DSF", "conditions": "100 µM", "measurement": "ΔTm", "value": "5.03 °C"}
{"SMILES": "CCC1=C[C@@H]2CN(C1)Cc1c([nH]c3ccccc13)[C@@](C(=O)OC)(c1cc3c(cc1OC)N(C)[C@H]1[C@@](O)(C(=O)OC)[C@H](OC(C)=O)[C@]4(CC)C=CCN5CC[C@]31[C@@H]54)C2", "target": "Organic cation/carnitine transporter 2 (SLC22A5, Homo sapiens, UniProt O76082)", "assay": "transporter uptake, inhibitor", "system": "HEK293", "conditions": "100 µM", "measurement": "remaining activity", "value": "15.3%"}
{"SMILES": "C[S+]([O-])c1ccc(-c2nc(-c3ccncc3)c(-c3ccc(F)cc3)[nH]2)cc1 (centres unmarked)", "target": "Protein polybromo-1, BD1 (PBRM1, Homo sapiens, UniProt Q86U86)", "assay": "thermal stability, DSF", "conditions": "10 µM", "measurement": "ΔTm", "value": "0.28 °C"}
{"SMILES": "CCC(/C=C1\\CCn2c1nc(=O)c1ccc(O)cc12)CC", "target": "PBRM1 BD2", "assay": "thermal stability, DSF", "conditions": "100 µM", "measurement": "ΔTm", "value": "3.49 °C"}
{"SMILES": "Cc1oc2cc3oc(=O)c(C)c(C)c3cc2c1C", "target": "ALDH2", "assay": "enzyme activity, inhibitor, absorbance", "conditions": "10 µM", "measurement": "remaining activity", "value": "20.7%"}
{"SMILES": "CCC(/C=C1\\CCn2c1nc(=O)c1cc(Cl)ccc12)CC", "target": "PBRM1 BD2", "assay": "thermal stability, DSF", "conditions": "100 µM", "measurement": "ΔTm", "value": "0.47 °C"}
{"SMILES": "CCCOc1ccc(OC)c(F)c1C(=O)c1ccc(C(=O)N[C@@H]2CNC[C@H]2NC(=O)c2ccc3[nH]ncc3c2)cc1", "target": "Tyrosine-protein kinase ABL1 (Abl1, Mus musculus, UniProt P00520)", "assay": "enzyme activity, inhibitor", "conditions": "10 µM", "measurement": "remaining activity", "value": "63%"}
{"SMILES": "CCC(/C=C1\\CCn2c1nc(=O)c1c(Cl)cccc12)CC", "target": "PBRM1 bromodomain", "assay": "thermal stability, DSF", "conditions": "100 µM", "measurement": "ΔTm", "value": "10.3 °C"}
{"SMILES": "COc1cc(NC(C)=O)c(Cl)cc1C(=O)Nc1nccs1", "target": "Muscarinic acetylcholine receptor M1 (CHRM1, Homo sapiens, UniProt P11229)", "assay": "cell-free assay", "conditions": "10 µM", "measurement": "inhibition", "value": "2.6%"}
{"SMILES": "O=[N+]([O-])OCC(CO[N+](=O)[O-])O[N+](=O)[O-]", "target": "ALDH2", "assay": "enzyme activity, substrate", "measurement": "Km", "value": "~20 µM"}
{"SMILES": "Cc1cc2c(cc1N1C(=O)c3cccc4c(Cl)ccc(c34)C1=O)n(C)c(=O)n2C", "target": "Bromodomain-containing protein 2, BD2 (BRD2, Homo sapiens, UniProt P25440)", "assay": "thermal stability, DSF", "conditions": "10 µM", "measurement": "ΔTm", "value": "0.4 °C"}
{"SMILES": "Cc1ccc(C(=O)Nc2ccc(CN3CCN(C)CC3)c(C(F)(F)F)c2)cc1C#Cc1cnc2cccnn12", "target": "CSNK1A1L", "assay": "enzyme activity", "conditions": "23.5 nM", "measurement": "remaining activity", "value": "100%"}
{"SMILES": "CCC/C=C1\\CCn2c1nc(=O)c1c(Cl)cccc12", "target": "PBRM1 BD2", "assay": "thermal stability, DSF", "conditions": "100 µM", "measurement": "ΔTm", "value": "3.03 °C"}
{"SMILES": "CCCN1CCCn2c1nc1c2c(=O)n(C)c(=O)n1C", "target": "Adenosine receptor A2b (ADORA2B, Homo sapiens, UniProt P29275)", "assay": "ligand displacement, radioligand", "conditions": "10 µM, cell membranes", "measurement": "inhibition", "value": "1%"}
{"SMILES": "CN(C)C1CCN(CC#Cc2nn(C3CCCC3)c3nc(NCc4ccccc4)ncc23)C1 (centres unmarked)", "target": "Insulin receptor (INSR, Homo sapiens, UniProt P06213)", "assay": "enzyme activity, inhibitor, FRET", "conditions": "10 µM", "measurement": "inhibition", "value": "31%"}
